A selection: hits, their analogues and other compounds. The true share with any hit is near 2.1%.
FN deposit inh = fibronectin deposition inhibition. AH1F fibroblasts, Alexa488-fibronectin deposition fluorescence, overnight. inhibition, % at 12.6 µM. actives 0.086% (n = 350,000). AID 743247;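 active = mean inhibition across replicates of 30% or more, regardless of how many single replicates reach that level; inconclusive = mean under 30% yet at least half of replicates reach 30%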
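material = AH1F fibroblast monolayer depositing Alexa488-labelled fibronectin into matrix | amount = 10000 AH1F cells/well | buffer or medium = DMEM plus 2% serum, read in PBS | incubation = 1 h cell adhesion before compound, then overnight fibronectin incubation | detection = fluorescence at 485 nm excitation, 525 nm emission | evaluation = percent inhibition as loss of matrix-bound fibronectin fluorescence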
FGF22 binding = binders of recombinant human FGF22 by thermal shift; Q9HCT0; activity (Tm shift, normalised), % at 9.99 µM; actives 1.5% (n = 340,000); SYPRO orange fluorescence; percent of sucrose octasulfate shift, DMSO zero;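 active = mean Tm shift, scaled 0 neutral to 100 positive control, at about 1.3% or above, every replicate too, limit read from the data; inconclusive = no clear call, values can overlap the other calls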
Target sequence (Q9HCT0 whole entry, looked up): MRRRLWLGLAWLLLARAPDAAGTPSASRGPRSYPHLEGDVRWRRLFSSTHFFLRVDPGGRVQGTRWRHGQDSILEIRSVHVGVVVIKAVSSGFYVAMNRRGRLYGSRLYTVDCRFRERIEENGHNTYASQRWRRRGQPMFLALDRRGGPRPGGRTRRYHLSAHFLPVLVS
ARNT-TACC3 inh = ARNT/TACC3 interaction disruption | Q9Y6A5 | AlphaScreen His-ARNT PAS-B/GST-TACC3 binding, luminescence; TACC3 fragment carries E629A point mutation | inhibition, % at 9.99 µM | actives 0.66% (n = 390,000) | AID 623870;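 active = mean inhibition of replicates at least 50% and at least half of replicates each reaching 50%; inconclusive = half or more replicates reach 50% but mean below 50%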
AF4-AF9 inh = inhibitors of human MLL-AF4/AF9 interaction; inhibition, % at 10 µM; AlphaScreen, biotin-AF4 peptide binding to FLAG-AF9; actives 0.47% (n = 350,000); P42568;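 active = every replicate reaching a set inhibition limit, whatever the replicate mean, cut at about 25% in these data; inconclusive = mean inhibition reaches that limit but some replicates miss it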
PDI turbidity = blocks human protein disulfide isomerase activity | PDI insulin aggregation turbidity, A650, 90 min | inhibition, % at 10 µM | actives 0.052% (n = 350,000) | AID 588391;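 active = mean inhibition across replicates of 30% or more, whatever share of single replicates reach that level; inconclusive = mean inhibition below 30% while every single replicate reaches 30%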
ERp5 inh = ERp5 (human) disulfide isomerase inhibition | Q15084 | ERp5 insulin aggregation, absorbance 650 nm, 90 min | inhibition, % at 9.99 µM | actives 0.05% (n = 350,000);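 active = mean replicate inhibition above about 25%, with every replicate also reaching it, limit read from the data, passing the limit was not always enough; inconclusive = only one of those two criteria met; inactive = neither criterion met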
Target sequence (Q15084 whole entry, looked up): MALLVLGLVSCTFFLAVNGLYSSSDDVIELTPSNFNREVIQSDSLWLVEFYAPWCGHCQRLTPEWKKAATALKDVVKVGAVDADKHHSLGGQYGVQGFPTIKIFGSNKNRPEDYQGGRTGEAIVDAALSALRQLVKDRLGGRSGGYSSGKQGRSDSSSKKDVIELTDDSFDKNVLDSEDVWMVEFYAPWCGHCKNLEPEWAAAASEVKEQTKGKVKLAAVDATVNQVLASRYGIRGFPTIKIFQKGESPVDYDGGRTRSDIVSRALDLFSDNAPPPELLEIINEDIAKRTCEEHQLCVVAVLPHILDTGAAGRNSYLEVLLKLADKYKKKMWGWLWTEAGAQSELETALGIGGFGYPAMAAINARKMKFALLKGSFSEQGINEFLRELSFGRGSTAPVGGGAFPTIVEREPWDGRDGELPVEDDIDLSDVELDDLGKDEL
AlphaScreen intf = counter-screen: AlphaScreen signal interference; signal luminescence; shares compounds with AF4-AF9 inh; AC50, µM (highest dose often 12 µM); actives 45% (n = 530); cut-off not given, nearly all actives have AC50 up to about 14 µM
Large screens that a line does not name were inactive (follow-up assays come after a bar, where shown).

CN=c1scc(-c2ccc(OC)cc2)n1/N=C(\C)c1cccnc1	AF4-AF9 inh 48, ERp5 inh inconclusive | AlphaScreen intf 11µM
CC(C)NC(=S)N/N=C/c1sc(N2CCCCC2)nc1-c1cccs1	none
C[C@@H]1CN([C@@H](C)CO)C(=O)Cc2cc(NC(=O)Nc3ccc(F)cc3)ccc2O[C@@H]1CN(C)CC1CCCCC1	none (no result: FN deposit inh, PDI turbidity)
CC(=NNC(=S)N1CCN(C2CCCCCC2)CC1)c1ccccn1	ARNT-TACC3 inh 77, AF4-AF9 inh 46 | AlphaScreen intf 1.2µM
CCc1cccc(NC(=O)CCCCCC2NC(=O)NC2C)c1 (stereo not given)	AF4-AF9 inh 95 | AlphaScreen intf 0.29µM
C(=C1c2ccccc2-c2ccccc21)c1ccccn1	FGF22 binding 43 | AlphaScreen intf inactive
Cc1cccc(Nc2cc(C)c3c(O)cccc3n2)c1C	AF4-AF9 inh 28 | AlphaScreen intf inactive
CCCC(O)(c1ccccc1)C(CN1CCOCC1)c1ccccc1 (stereo not given)	none
Nc1[nH]n(-c2ccccc2)c(=O)c1N=Nc1ccc2c(c1)OCCO2	AF4-AF9 inh 39 (no result: FN deposit inh) | AlphaScreen intf inactive
CCN(Cc1ccccc1)c1ccc(/C=N/N=C(N)N)cc1	AF4-AF9 inh 53 | AlphaScreen intf 10µM
CN(C)c1ccc(NC(=S)NC23CC4CC(CC(C4)C2)C3)cc1	AF4-AF9 inh 44 | AlphaScreen intf inactive
CC(C)Oc1ccc(C(CCNCc2ccc(O)cc2)c2ccccc2)cc1 (stereo not given)	none
CO[C@@H]1CN(C)C(=O)c2cc(NC(=O)Nc3ccccc3)ccc2OC[C@H](C)N(C(=O)CC2CC2)C[C@H]1C	none (no result: PDI turbidity)
O=S(=O)(c1ccc(F)cc1)N1CCN(C(=S)NCCc2ccccc2)CC1	none
COc1ccc2c3c([nH]c2c1)[C@H](CO)N(Cc1nccs1)CC31CCN(C(=O)C2CCOCC2)CC1	none (no result: FN deposit inh, ARNT-TACC3 inh, PDI turbidity)
O=[N+]([O-])c1ccccc1/C=C/C=N/N1CCCCC1	AF4-AF9 inh 26 | AlphaScreen intf 13µM
CO[C@H]1CN(C)C(=O)c2ccc(NC(C)=O)cc2OC[C@H](C)N(CCc2ccccc2)C[C@H]1C	none (no result: PDI turbidity)
COc1ccc(-c2cc(NC=O)c3ncc(-c4cccc(C(=O)NCCN(C)C)c4)n3c2)cc1	AF4-AF9 inh 26 (no result: FN deposit inh, ARNT-TACC3 inh) | AlphaScreen intf inactive
COc1ccc(NC(=O)c2ccc(-c3ccc(-c4noc(C)n4)cc3C)cc2)cc1N1CCN(C)CC1	AF4-AF9 inh 38 | AlphaScreen intf 12µM
C[C@@H]1CN([C@H](C)CO)S(=O)(=O)c2ccc(-c3cccc(C#N)c3)cc2O[C@@H]1CN(C)Cc1cccc(F)c1	none (no result: PDI turbidity)
CN(C)C(CNC(C(=O)Nc1ccc([N+](=O)[O-])cc1Br)c1ccccc1)c1ccccc1 (stereo not given)	AF4-AF9 inh 35 | AlphaScreen intf inactive
O=C(Nc1ccc(N2CCCCC2)cc1)c1ccc([N+](=O)[O-])o1	none
C[C@@H]1CN([C@H](C)CO)C(=O)Cc2cc(NC(=O)Nc3ccc(C(F)(F)F)cc3)ccc2O[C@H]1CN(C)C(=O)Nc1cccc2ccccc12	none (no result: FN deposit inh, PDI turbidity)
N#Cc1nc(-c2cccs2)oc1N1CCN(Cc2ccccc2)CC1	AF4-AF9 inh 31 (no result: FN deposit inh) | AlphaScreen intf inactive
CN1[C@H](C(=O)NC2CCCCC2)[C@@H](CO)[C@@H]2Cn3c(ccc(-c4cccc(F)c4)c3=O)[C@@H]21	none (no result: FN deposit inh, FGF22 binding, PDI turbidity)
C#CCOCCOCCOCCNc1nc(N2CCN(C(=O)[C@H](CCCCN)n3cc(CN)nn3)CC2)nc(N2CCN(C(=O)[C@H](CC(N)=O)n3cc(C(N)[C@H](C)CC)nn3)CC2)n1 (stereo not given in full)	AF4-AF9 inh inconclusive | AlphaScreen intf inactive
CC1NC(=O)NC1CCCCCC(=O)Nc1ccc(F)c(Cl)c1 (stereo not given)	AF4-AF9 inh 93 | AlphaScreen intf 0.6µM
Cc1c(C(=O)NCC(c2ccco2)N(C)C)oc2c(Cl)cccc12 (stereo not given)	AF4-AF9 inh inconclusive | AlphaScreen intf inactive
O=C(Nc1ccc(N2CCCC2)c(Cl)c1)c1ccc([N+](=O)[O-])o1	FGF22 binding 43, AF4-AF9 inh 49 | AlphaScreen intf 13µM
C#CCOCCOCCOCCNc1nc(N2CCN(C(=O)[C@H](CCCCN)n3cc([C@@H](N)C(C)CC)nn3)CC2)nc(N2CCN(C(=O)[C@H](CCCCN)n3cc([C@@H](N)CC(C)C)nn3)CC2)n1 (stereo not given in full)	AF4-AF9 inh 56 | AlphaScreen intf inactive
O=C(Cc1cccnc1)N[C@H]1CC[C@H](CCNS(=O)(=O)c2ccccc2Cl)O[C@H]1CO	none (no result: FGF22 binding, ARNT-TACC3 inh, AF4-AF9 inh, PDI turbidity, ERp5 inh)
O=C(CC1CC1)N[C@@H]1CC[C@H](CCNS(=O)(=O)c2ccc(Cl)cc2)O[C@@H]1CO	none (no result: PDI turbidity)
CCN(CCCNc1cc2c(c(N)c1S(=O)(=O)O)C(=O)c1ccccc1C2=O)c1ccccc1	AF4-AF9 inh 61 (no result: ARNT-TACC3 inh) | AlphaScreen intf 7.6µM
COc1cc2oc(=O)cc(-c3ccc(-c4ccc(C)cc4)cc3)c2c(OC)c1OC	none (no result: FN deposit inh)
C#CCOCCOCCOCCNc1nc(N2CCN(C(=O)[C@H](CCCCN)n3cc(CN)nn3)CC2)nc(N2CCN(C(=O)[C@H](CCCN=C(N)N)n3cc(C(N)[C@H](C)CC)nn3)CC2)n1 (stereo not given in full)	AF4-AF9 inh 45 | AlphaScreen intf inactive
COC(=O)Cc1c[nH]c2cccc(OCC(O)CN(Cc3ccc([N+](=O)[O-])cc3)C(C)(C)C)c12 (stereo not given)	none (no result: FGF22 binding, AF4-AF9 inh)
CCC(=O)N(C)C[C@H]1Oc2cc(C#Cc3ccncc3)ccc2S(=O)(=O)N([C@@H](C)CO)C[C@@H]1C	AF4-AF9 inh inconclusive (no result: FN deposit inh, PDI turbidity) | AlphaScreen intf inactive
CC(C)=CCc1cc(-c2oc3cc(O)cc(O)c3c(=O)c2O)ccc1O	AF4-AF9 inh 35 (no result: FN deposit inh, PDI turbidity) | AlphaScreen intf inactive
C[C@H](CO)N1C[C@H](C)[C@H](CN(C)S(C)(=O)=O)Oc2c(NS(=O)(=O)c3ccccc3)cccc2C1=O	none (no result: PDI turbidity)
COC(=O)N/N=C/c1cc(Br)ccc1O	none
O=C(NCc1n[nH]c(=S)n1-c1ccccc1)c1cccs1	none
C[C@@H]1CN([C@H](C)CO)C(=O)c2cccc(NC(=O)Nc3ccc(C(F)(F)F)cc3)c2O[C@H]1CN(C)Cc1ccc2c(c1)OCO2	none (no result: PDI turbidity)
Cc1ccc(C2=NN3C(=O)c4ccccc4C3C2)cc1 (stereo not given)	none (no result: AF4-AF9 inh)
C#CCOCCOCCOCCNc1nc(N2CCN(C(=O)[C@H]([C@@H](C)CC)n3cc([C@@H](N)Cc4ccc(O)cc4)nn3)CC2)nc(N2CCN(C(=O)[C@H]([C@@H](C)CC)n3cc([C@@H](N)Cc4ccc(O)cc4)nn3)CC2)n1	none
C/C(=N\Nc1nc2ccccc2[nH]1)c1ccc2c(c1)OCO2	AF4-AF9 inh 33 (no result: FN deposit inh, ARNT-TACC3 inh) | AlphaScreen intf inactive
C[C@H](CO)N1C[C@H](C)[C@H](CN(C)C(=O)c2ccccn2)Oc2ncc(C#Cc3ccccn3)cc2C1=O	none (no result: FN deposit inh, PDI turbidity)
